Source: ChEMBL document CHEMBL4665832, “Benzylidene thiazolidinediones: Synthesis, in vitro investigations of antiproliferative mechanisms and in vivo efficacy determination in combination with Imatinib” (Bioorg Med Chem Lett, 2020)
Calls of active or inactive are those of the source. No cut-off for these calls is given here.

What was measured:
[1] = Cytotoxicity against hepatocytes (unknown origin) assessed as cell growth by MTT assay relative to control; format: cell-based, Hepatocyte; set-up: concentration or dose not given beside the values
HL-60 = assay: Antiproliferative activity against human HL-60 cells assessed as cell growth inhibition; format: functional
Method in brief: (§1)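 Cell lines screened for growth inhibition and GI₅₀ derived. Each value is the mean of 3 independent experiments.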

Jurkat = assay: Antiproliferative activity against human Jurkat cells assessed as cell growth inhibition; format: functional; method in brief: as §1
MOLT-4 = assay: Antiproliferative activity against human MOLT-4 cells assessed as cell growth inhibition; format: functional; method in brief: as §1
U-937 = assay: Antiproliferative activity against human U-937 cells assessed as cell growth inhibition; format: functional; method in brief: as §1
DU-145 = assay: Antiproliferative activity against human DU-145 cells assessed as cell growth inhibition; format: functional; method in brief: as §1
MDA-MB-435 = assay: Antiproliferative activity against human MDA-MB-435 cells assessed as cell growth inhibition; format: functional; method in brief: as §1
HOP-62 = assay: Antiproliferative activity against human HOP-62 cells assessed as cell growth inhibition; format: functional; method in brief: as §1
PC-3 = assay: Antiproliferative activity against human PC-3 cells assessed as cell growth inhibition; format: functional; method in brief: as §1
MCF7 = assay: Antiproliferative activity against human MCF7 cells assessed as cell growth inhibition; format: functional; method in brief: as §1
K562 [2] = assay: Antiproliferative activity against human K562 cells assessed as cell growth inhibition; format: functional; method in brief: as §1
[3] = Antiproliferative activity against human GURAV cells assessed as cell growth inhibition; format: functional; method in brief: as §1
KB = assay: Antiproliferative activity against human KB cells assessed as cell growth inhibition; format: functional; method in brief: as §1
K562 [4] = assay: Cell cycle arrest in human K562 cells assessed as accumulation at G0/G1 phase at 5 uM measured after 24 hrs by flow cytometry analysis; format: functional, cell-based
Method in brief: (§2)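 K562 cells exposed to 5 µM for 24 h, then cell-cycle phase distribution measured by flow cytometry. Untreated cells served as negative control and DMSO as vehicle control. SEM of n = 3. Two-tailed Student's t-test, P < 0.05.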

K562 [5] = assay: Cell cycle arrest in human K562 cells assessed as accumulation at S phase at 5 uM measured after 24 hrs by flow cytometry analysis; format: functional, cell-based; method in brief: as §2
K562 [6] = assay: Cell cycle arrest in human K562 cells assessed as accumulation at G2/M phase at 5 uM measured after 24 hrs by flow cytometry analysis; format: functional, cell-based; method in brief: as §2
K562 [7] = assay: Cell cycle arrest in human K562 cells assessed as increase in cells accumulation at G0/G1 phase measured after 24 to 72 hrs by flow cytometry analysis; format: functional, cell-based; details: dose microM 5-20, time hrs 24-72
Method in brief: (§3)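 K562 cells exposed to 5, 10 or 20 µM and sampled at 24, 48 and 72 h. Phase distribution (G0/G1, S, G2/M) measured by flow cytometry. Untreated and DMSO vehicle controls. SEM of n = 3. Two-tailed t-test, P < 0.05.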

K562 [8] = assay: Cell cycle arrest in human K562 cells assessed as decrease in cells accumulation at S phase measured after 24 to 72 hrs by flow cytometry analysis; format: functional, cell-based; details: dose microM 5-20, time hrs 24-72; method in brief: as §3
K562 [9] = assay: Cell cycle arrest in human K562 cells assessed as decrease in cells accumulation at G2/M phase measured after 24 to 72 hrs by flow cytometry analysis; format: functional, cell-based; details: dose microM 5-20, time hrs 24-72; method in brief: as §3
K562 [10] = assay: Cell cycle arrest in human K562 cells assessed as increase in cells accumulation at G0/G1 phase at 5 to 20 uM measured by flow cytometry analysis; format: functional, cell-based; details: dose microM 5-20, time hrs 24-72, TDE = time-dependent effect; method in brief: as §3
K562 [11] = assay: Cell cycle arrest in human K562 cells assessed as decrease in cells accumulation at S phase at 5 to 20 uM measured by flow cytometry analysis; format: functional, cell-based; details: dose microM 5-20, time hrs 24-72, TDE = time-dependent effect; method in brief: as §3
K562 [12] = assay: Cell cycle arrest in human K562 cells assessed as decrease in cells accumulation at G2/M phase at 5 to 20 uM measured by flow cytometry analysis; format: functional, cell-based; details: dose microM 5-20, time hrs 24-72, TDE = time-dependent effect; method in brief: as §3
K562 [13] = assay: Downregulation of cyclin-D1 expression in human K562 cells at 10 to 20 uM measured after 48 to 72 hrs by Western blot analysis; format: functional, cell-based; details: dose microM 10-20, time hrs 48-72
Method in brief: (§4)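 K562 cells treated at 10 or 20 µM for 24, 48 or 72 h. PCNA and cyclin D1 detected by Western blot, bands quantified and normalised to actin. Means of three separate experiments, SD, P < 0.05.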

K562 [14] = assay: Downregulation of PCNA expression in human K562 cells at 10 to 20 uM measured after 48 hrs by Western blot analysis; format: functional, cell-based; details: dose microM 10-20, time 48.0 hrs; method in brief: as §4
K562 [15] = assay: Downregulation of PCNA expression in human K562 cells at 20 uM measured after 72 hrs by Western blot analysis; format: functional, cell-based; method in brief: as §4
K562 [16] = assay: Anticancer activity against human K562 cells assessed as cell growth inhibition at 1 uM by MTT assay relative to control; format: functional; details: read-out: GI
Method in brief: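 K562 cells given imatinib 1 µM or test compound 1 µM alone, or imatinib 1 µM plus test compound 1 µM. Proliferation read by MTT assay and expressed as % inhibition.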

K562 [17] = assay: Potentiation of imatinib-induced anticancer activity against human K562 cells assessed as cell growth inhibition at 1 uM by MTT assay (reference value: 71%); format: functional; details: read-out: GI
[18] = Acute toxicity in po dosed mouse assessed as body weight loss; format: organism-based; details: in vivo
Method in brief: (§5)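 Healthy mice were given oral doses that increased over the study period. Each higher dose was given only if the previous dose was well tolerated. All animals were monitored for body weight loss, behavioural changes and mortality to set the maximum tolerated dose.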

[19] = Acute toxicity in po dosed mouse assessed as mortality; format: organism-based; details: in vivo; method in brief: as §5
[20] = Acute toxicity in po dosed mouse assessed as maximum tolerated dose; format: organism-based; details: in vivo; method in brief: as §5
K562 [21] = assay: Potentiation of imatinib-induced antitumor activity against human K562 cells xenografted in mouse assessed as reduction in tumor volume at 100 mg/kg, ip administered for 30 days co-treated with imatinib at 100 mg/kg and measured every day for 30 days; format: functional, organism-based; details: time 30.0 day
Method in brief: (§6)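 Mice implanted subcutaneously in the right rear flank with 6 × 10⁶ K562 cells/100 μl in 50% matrigel. Dosed intraperitoneally: compound alone 200 mg/kg, or compound 100 mg/kg plus imatinib 100 mg/kg; controls were imatinib 100 mg/kg and saline. Tumour volume tracked over time, n = 6. Dunnett's test against control.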

K562 [22] = assay: Antitumor activity against human K562 cells xenografted in mouse assessed as reduction in tumor volume at 200 mg/kg, ip administered for 30 days and measured every day for 30 days; format: functional, organism-based; details: time 30.0 day; method in brief: as §6
K562 [23] = assay: Downregulation of cyclin-D1 expression in human K562 cells at 10 to 20 uM measured after 24 hrs by Western blot analysis; format: functional, cell-based; details: dose microM 10-20, time 24.0 hrs; method in brief: as §4
K562 [24] = assay: Downregulation of PCNA expression in human K562 cells at 10 to 20 uM measured after 24 hrs by Western blot analysis; format: functional, cell-based; details: dose microM 10-20, time 24.0 hrs; method in brief: as §4
K562 [25] = assay: Downregulation of PCNA expression in human K562 cells at 10 to 20 uM measured after 48 to 72 hrs by Western blot analysis; format: functional, cell-based; details: dose microM 10-20, time hrs 48-72; method in brief: as §4
K562 [26] = assay: Induction of apoptosis in human K562 cells assessed as increase in cleaved PARP1 expression at 5 to 20 uM measured after 72 hrs by Western blot analysis; format: functional, cell-based; details: dose microM 5-20, time 72.0 hrs
Method in brief: (§7)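 K562 cells treated 72 h at 5, 10 or 20 µM alongside DMSO vehicle control. Cleaved PARP1 and caspase 3 detected by Western blot and normalised to actin. Means of at least two experiments, SD.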

K562 [27] = assay: Induction of apoptosis in human K562 cells assessed as increase in activated caspase-3 expression at 5 to 20 uM measured after 72 hrs by Western blot analysis; format: functional, cell-based; details: dose microM 5-20, time 72.0 hrs; method in brief: as §7

Row | Compound | viability [1] [%] | GI50 (HL-60) [µM] | GI50 (Jurkat) [µM] | GI50 (MOLT-4) [µM] | GI50 (U-937) [µM] | GI50 (HOP-62) [µM] | GI50 (PC-3) [µM] | GI50 (MCF7) [µM] | GI50 (K562 [2]) [µM] | GI50 [3] [µM] | GI50 (KB) [µM] | Activity (K562 [4]) | Activity (K562 [5]) | Activity (K562 [6]) | Activity (K562 [7]) | Activity (K562 [8]) | Activity (K562 [9]) | Activity (K562 [10]) | Activity (K562 [11]) | Activity (K562 [12]) | further results
1 | O=C(COc1ccc(/C=C2\SC(=O)NC2=O)cc1)Nc1cccc(C(F)(F)F)c1 | > 70 | 73.3 | 26.5 | 47.3 | 49.1 | – | – | – | – | – | – | – | – | – | – | – | – | – | – | – | GI50 (DU-145): 59.2 µM; GI50 (MDA-MB-435): > 100 µM
2 | O=C(COc1ccc(/C=C2\SC(=O)NC2=O)cc1)Nc1ccc(F)cc1F | > 70 | 47.8 | 34.6 | 40.3 | 35.6 | > 100 | > 100 | 65.8 | 0.9 | 61.4 | > 100 | Active | Active | Active | Dose-dependent effect | Dose-dependent effect | Dose-dependent effect | Tde | Tde | Tde | inhibition (K562 [13]): Active; inhibition (K562 [14]): inactive; inhibition (K562 [15]): Active; inhibition of growth at 1 µM (K562 [16]): 62%; inhibition of growth at 1 µM (K562 [17]): 79%; Activity [18]: Non-Toxic; Activity [19]: Non-Toxic; MTD [20]: 2000 mg/kg; Activity (K562 [21]): Active; Activity (K562 [22]): Active; inhibition (K562 [23]): inactive; inhibition (K562 [24]): inactive
3 | O=C(COc1ccc(/C=C2\SC(=O)NC2=O)cc1)Nc1ccc(Cl)cc1C(F)(F)F | > 70 | 56.7 | 28.9 | 32.5 | 67.5 | > 100 | > 100 | 49.7 | 0.23 | 86.8 | > 100 | Active | Active | Active | Dose-dependent effect | Dose-dependent effect | Dose-dependent effect | Tde | Tde | Tde | inhibition (K562 [25]): Active; Activity (K562 [26]): Dose-dependent effect; Activity (K562 [27]): Dose-dependent effect; inhibition of growth at 1 µM (K562 [16]): 65%; inhibition of growth at 1 µM (K562 [17]): 82%; Activity [18]: Non-Toxic; Activity [19]: Non-Toxic; MTD [20]: 2000 mg/kg; Activity (K562 [21]): Active; Activity (K562 [22]): Active; inhibition (K562 [23]): inactive; inhibition (K562 [24]): inactive
